Assay results from ChEMBL document CHEMBL3817823 (J Med Chem, 2016).
Converted amounts (≈) assume the structure as drawn. The source made the active and inactive calls. The calls are words filed in the database; no cut-off is given here.

Tests used:
[1] = Aqueous solubility of the compound; assay type: physicochemical; conditions: buffer
[2] = tested on: Hepatocyte; assay: Clearance in rat hepatocytes at 1 uM measured up to 90 mins by LC-MS/MS analysis; assay type: ADME, cell-based
[3] = tested on: Mus musculus; assay: In vivo inhibition of SMYD2 expressed in human KYSE-150 cells xenografted in BALB/c nude mouse assessed as suppression of AHNAK methylation at 30 to 100 mg/kg, po administered qd for 3 days by dot-blot analysis; assay type: functional, organism-based
Method in brief: (§1)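 Mice with subcutaneous KYSE-150 tumor xenografts dosed orally once daily for 3 days (vehicle PEG 400/water 8:2), n = 12 per group; tumors then harvested and AHNAK methylation measured ex vivo by dot blot with SY46 antibody; group means ± SD, Student's t test versus vehicle.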

[4] = target: Histone-lysine N-methyltransferase SUV39H2 (Homo sapiens) (UniProt Q9H5I1); assay: Inhibition of SUV39H2 (unknown origin) at 1 to 50 uM by scintillation proximity assay
[5] = target: N-lysine methyltransferase KMT5A (Homo sapiens) (UniProt Q9NQR1); assay: Inhibition of SETD8 (unknown origin) at 1 to 50 uM by scintillation proximity assay
[6] = target: Protein arginine N-methyltransferase 5 (Homo sapiens) (UniProt O14744); assay: Inhibition of PRMT5 (unknown origin) at 1 to 50 uM by scintillation proximity assay
[7] = target: Protein arginine N-methyltransferase 6 (Homo sapiens) (UniProt Q96LA8); assay: Inhibition of PRMT6 (unknown origin) at 1 to 50 uM by scintillation proximity assay
[8] = target: Protein arginine N-methyltransferase 7 (Homo sapiens) (UniProt Q9NVM4); assay: Inhibition of PRMT7 (unknown origin) at 1 to 50 uM by scintillation proximity assay
[9] = target: Protein arginine N-methyltransferase 8 (Homo sapiens) (UniProt Q9NR22); assay: Inhibition of PRMT8 (unknown origin) at 1 to 50 uM by scintillation proximity assay
[10] = target: Histone-lysine N-methyltransferase SETD2 (Homo sapiens) (UniProt Q9BYW2); assay: Inhibition of SETD2 (unknown origin) at 1 to 50 uM by scintillation proximity assay
[11] = target: Histone-lysine N-methyltransferase KMT5C (Homo sapiens) (UniProt Q86Y97); assay: Inhibition of SUV420H2 (unknown origin) at 1 to 50 uM by scintillation proximity assay
[12] = target: DNMT3A2/3L complex (Homo sapiens) (UniProt Q9Y6K1+Q9UJW3); assay: Inhibition of DNMT3A/3L (unknown origin) at 1 to 50 uM by TCA precipitation assay; assay type: protein-complex assay
[13] = target: DNMT3B-DNMT3L complex (Homo sapiens) (UniProt Q9UBC3+Q9UJW3); assay: Inhibition of DNMT3B/3L (unknown origin) at 1 to 50 uM by TCA precipitation assay; assay type: protein-complex assay
[14] = target: Histone-lysine N-methyltransferase ASH1L (Homo sapiens) (UniProt Q9NR48); assay: Inhibition of ASH1L (unknown origin) at 1 to 50 uM by TCA precipitation assay
[15] = target: Histone-lysine N-methyltransferase, H3 lysine-79 specific (Homo sapiens) (UniProt Q8TEK3); assay: Inhibition of DOT1L (unknown origin) at 1 to 50 uM by TCA precipitation assay
[16] = target: Histone-lysine N-methyltransferase, H3 lysine-36 specific (Homo sapiens) (UniProt Q96L73); assay: Inhibition of NSD1 (unknown origin) at 1 to 50 uM by TCA precipitation assay
[17] = target: Histone-lysine N-methyltransferase NSD2 (Homo sapiens) (UniProt O96028); assay: Inhibition of NSD2 (unknown origin) at 1 to 50 uM by TCA precipitation assay
[18] = target: Histone-lysine N-methyltransferase NSD3 (Homo sapiens) (UniProt Q9BZ95); assay: Inhibition of NSD3 (unknown origin) at 1 to 50 uM by TCA precipitation assay
[19] = Effect on p53 protein levels in HEK293T cells by Western blot analysis; assay type: ADME, cell-based; conditions: human, hek-293t
[20] = tested on: MDA-MB-231; assay: Effect on AHNAK protein levels in human MDA-MB-231 cells at 6.3 to 2000 nM by Western blot analysis; assay type: ADME, cell-based; conditions: mda-mb-231, 2 µM
Method in brief: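 MDA-MB231 cells overexpressing SMYD2 treated with inhibitor over a concentration series; Western blot probed for AHNAK methylation (SY46 antibody) and total AHNAK protein.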

[21] = tested on: KYSE-150 cell line; assay: Induction of apoptosis in human KYSE-150 cells assessed as caspase 3/7 activation up to 20 uM after 2 days by […]; assay type: functional, cell-based
[22] = tested on: KYSE-150 cell line; assay: Potentiation of doxorubicin-induced apoptosis in human KYSE-150 cells assessed as caspase 3/7 activation up to 20 uM after 2 days by […]; assay type: functional, cell-based
[23] = tested on: A2780; assay: Induction of apoptosis in human A2780 cells assessed as caspase 3/7 activation up to 20 uM after 2 days by […]; assay type: functional, cell-based
[24] = tested on: A2780; assay: Potentiation of doxorubicin-induced apoptosis in human A2780 cells assessed as caspase 3/7 activation up to 20 uM after 2 days by […]; assay type: functional, cell-based
[25] = tested on: KYSE-150; assay: Antitumor activity against human KYSE-150 cells xenografted in BALB/c mouse assessed as reduction in tumor area at 500 mg/kg, po administered qd relative to control; assay type: functional, organism-based
Method in brief: (§2)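 Mice carrying subcutaneous KYSE-150 xenografts; dosing began day 4 after inoculation. Arms: vehicle (Solutol/ethanol/water 1:1:8 iv qd, plus saline iv once at day 4), inhibitor 500 mg/kg po qd, doxorubicin 10 mg/kg iv once at day 4, or the combination. Tumor area tracked (mean ± SEM); final tumor weight gives T/C; Dunn's method versus vehicle.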

[26] = tested on: KYSE-150; assay: Antitumor activity against human KYSE-150 cells xenografted in BALB/c mouse assessed as reduction in tumor weight at 500 mg/kg, po administered qd relative to control; assay type: functional, organism-based; method in brief: as §2
[27] = tested on: KYSE-150; assay: Antitumor activity against human KYSE-150 cells xenografted in BALB/c mouse assessed as reduction in tumor weight at 500 mg/kg, po administered qd in presence of doxorubicin relative to control; assay type: functional, organism-based; method in brief: as §2
[28] = Antitumor activity against human KYSE-150 cells xenografted in BALB/c mouse assessed as tumor growth relative to control at 500 mg/kg, po administered qd in presence of doxorubicin; assay type: functional; method in brief: as §2
[29] = tested on: Mus musculus; assay: In vivo inhibition of SMYD2 expressed in human KYSE-150 cells xenografted in BALB/c nude mouse assessed as suppression of AHNAK methylation at 30 mg/kg, po administered qd for 3 days by dot-blot analysis relative to untreated control; assay type: functional; method in brief: as §1
[30] = tested on: Mus musculus; assay: In vivo inhibition of SMYD2 expressed in human KYSE-150 cells xenografted in BALB/c nude mouse assessed as suppression of AHNAK methylation at 70 mg/kg, po administered qd for 3 days by dot-blot analysis relative to untreated control; assay type: functional; method in brief: as §1
[31] = Blood clearance in rat by LC/MS/MS analysis
[32] = tested on: Mus musculus; assay: Time>IC50 for cellular methylation in mouse at 10 to 100 mg/kg, po qd

Sequence of Histone-lysine N-methyltransferase NSD2 (Homo sapiens) (O96028 whole entry): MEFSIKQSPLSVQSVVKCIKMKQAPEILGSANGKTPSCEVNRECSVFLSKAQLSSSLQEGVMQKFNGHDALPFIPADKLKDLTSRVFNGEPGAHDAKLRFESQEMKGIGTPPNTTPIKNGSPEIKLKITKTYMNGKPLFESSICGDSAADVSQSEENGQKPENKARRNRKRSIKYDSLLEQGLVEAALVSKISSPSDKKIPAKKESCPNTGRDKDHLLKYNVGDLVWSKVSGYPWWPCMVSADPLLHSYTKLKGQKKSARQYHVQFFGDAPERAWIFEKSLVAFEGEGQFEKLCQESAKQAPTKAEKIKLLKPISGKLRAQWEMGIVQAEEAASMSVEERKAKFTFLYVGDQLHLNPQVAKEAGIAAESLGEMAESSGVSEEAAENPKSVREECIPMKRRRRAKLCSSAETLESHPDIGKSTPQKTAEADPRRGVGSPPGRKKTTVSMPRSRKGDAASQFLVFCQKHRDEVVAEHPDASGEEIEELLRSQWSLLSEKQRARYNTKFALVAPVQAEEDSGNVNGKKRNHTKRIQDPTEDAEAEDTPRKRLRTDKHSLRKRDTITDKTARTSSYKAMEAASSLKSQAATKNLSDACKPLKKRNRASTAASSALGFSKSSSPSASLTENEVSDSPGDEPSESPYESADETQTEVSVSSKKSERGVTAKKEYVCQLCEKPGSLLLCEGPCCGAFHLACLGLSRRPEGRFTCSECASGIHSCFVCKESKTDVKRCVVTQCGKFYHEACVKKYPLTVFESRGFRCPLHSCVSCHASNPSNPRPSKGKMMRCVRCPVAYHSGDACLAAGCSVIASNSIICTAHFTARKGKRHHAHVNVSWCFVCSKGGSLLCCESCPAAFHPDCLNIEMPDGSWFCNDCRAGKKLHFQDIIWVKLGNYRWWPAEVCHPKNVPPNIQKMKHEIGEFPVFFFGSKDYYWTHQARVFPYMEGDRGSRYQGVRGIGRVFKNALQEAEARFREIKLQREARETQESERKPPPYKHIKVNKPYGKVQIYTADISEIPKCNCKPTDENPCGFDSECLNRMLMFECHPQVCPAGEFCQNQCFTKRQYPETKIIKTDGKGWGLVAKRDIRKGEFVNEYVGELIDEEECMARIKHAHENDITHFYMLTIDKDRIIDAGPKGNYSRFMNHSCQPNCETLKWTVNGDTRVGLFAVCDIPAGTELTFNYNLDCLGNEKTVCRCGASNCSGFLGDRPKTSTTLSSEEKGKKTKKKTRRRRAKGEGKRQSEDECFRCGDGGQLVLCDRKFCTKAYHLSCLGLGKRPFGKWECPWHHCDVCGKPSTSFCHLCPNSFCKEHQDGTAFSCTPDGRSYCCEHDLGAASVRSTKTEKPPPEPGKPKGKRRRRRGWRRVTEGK
Sequence of Histone-lysine N-methyltransferase SETD2 (Homo sapiens) (Q9BYW2 whole entry): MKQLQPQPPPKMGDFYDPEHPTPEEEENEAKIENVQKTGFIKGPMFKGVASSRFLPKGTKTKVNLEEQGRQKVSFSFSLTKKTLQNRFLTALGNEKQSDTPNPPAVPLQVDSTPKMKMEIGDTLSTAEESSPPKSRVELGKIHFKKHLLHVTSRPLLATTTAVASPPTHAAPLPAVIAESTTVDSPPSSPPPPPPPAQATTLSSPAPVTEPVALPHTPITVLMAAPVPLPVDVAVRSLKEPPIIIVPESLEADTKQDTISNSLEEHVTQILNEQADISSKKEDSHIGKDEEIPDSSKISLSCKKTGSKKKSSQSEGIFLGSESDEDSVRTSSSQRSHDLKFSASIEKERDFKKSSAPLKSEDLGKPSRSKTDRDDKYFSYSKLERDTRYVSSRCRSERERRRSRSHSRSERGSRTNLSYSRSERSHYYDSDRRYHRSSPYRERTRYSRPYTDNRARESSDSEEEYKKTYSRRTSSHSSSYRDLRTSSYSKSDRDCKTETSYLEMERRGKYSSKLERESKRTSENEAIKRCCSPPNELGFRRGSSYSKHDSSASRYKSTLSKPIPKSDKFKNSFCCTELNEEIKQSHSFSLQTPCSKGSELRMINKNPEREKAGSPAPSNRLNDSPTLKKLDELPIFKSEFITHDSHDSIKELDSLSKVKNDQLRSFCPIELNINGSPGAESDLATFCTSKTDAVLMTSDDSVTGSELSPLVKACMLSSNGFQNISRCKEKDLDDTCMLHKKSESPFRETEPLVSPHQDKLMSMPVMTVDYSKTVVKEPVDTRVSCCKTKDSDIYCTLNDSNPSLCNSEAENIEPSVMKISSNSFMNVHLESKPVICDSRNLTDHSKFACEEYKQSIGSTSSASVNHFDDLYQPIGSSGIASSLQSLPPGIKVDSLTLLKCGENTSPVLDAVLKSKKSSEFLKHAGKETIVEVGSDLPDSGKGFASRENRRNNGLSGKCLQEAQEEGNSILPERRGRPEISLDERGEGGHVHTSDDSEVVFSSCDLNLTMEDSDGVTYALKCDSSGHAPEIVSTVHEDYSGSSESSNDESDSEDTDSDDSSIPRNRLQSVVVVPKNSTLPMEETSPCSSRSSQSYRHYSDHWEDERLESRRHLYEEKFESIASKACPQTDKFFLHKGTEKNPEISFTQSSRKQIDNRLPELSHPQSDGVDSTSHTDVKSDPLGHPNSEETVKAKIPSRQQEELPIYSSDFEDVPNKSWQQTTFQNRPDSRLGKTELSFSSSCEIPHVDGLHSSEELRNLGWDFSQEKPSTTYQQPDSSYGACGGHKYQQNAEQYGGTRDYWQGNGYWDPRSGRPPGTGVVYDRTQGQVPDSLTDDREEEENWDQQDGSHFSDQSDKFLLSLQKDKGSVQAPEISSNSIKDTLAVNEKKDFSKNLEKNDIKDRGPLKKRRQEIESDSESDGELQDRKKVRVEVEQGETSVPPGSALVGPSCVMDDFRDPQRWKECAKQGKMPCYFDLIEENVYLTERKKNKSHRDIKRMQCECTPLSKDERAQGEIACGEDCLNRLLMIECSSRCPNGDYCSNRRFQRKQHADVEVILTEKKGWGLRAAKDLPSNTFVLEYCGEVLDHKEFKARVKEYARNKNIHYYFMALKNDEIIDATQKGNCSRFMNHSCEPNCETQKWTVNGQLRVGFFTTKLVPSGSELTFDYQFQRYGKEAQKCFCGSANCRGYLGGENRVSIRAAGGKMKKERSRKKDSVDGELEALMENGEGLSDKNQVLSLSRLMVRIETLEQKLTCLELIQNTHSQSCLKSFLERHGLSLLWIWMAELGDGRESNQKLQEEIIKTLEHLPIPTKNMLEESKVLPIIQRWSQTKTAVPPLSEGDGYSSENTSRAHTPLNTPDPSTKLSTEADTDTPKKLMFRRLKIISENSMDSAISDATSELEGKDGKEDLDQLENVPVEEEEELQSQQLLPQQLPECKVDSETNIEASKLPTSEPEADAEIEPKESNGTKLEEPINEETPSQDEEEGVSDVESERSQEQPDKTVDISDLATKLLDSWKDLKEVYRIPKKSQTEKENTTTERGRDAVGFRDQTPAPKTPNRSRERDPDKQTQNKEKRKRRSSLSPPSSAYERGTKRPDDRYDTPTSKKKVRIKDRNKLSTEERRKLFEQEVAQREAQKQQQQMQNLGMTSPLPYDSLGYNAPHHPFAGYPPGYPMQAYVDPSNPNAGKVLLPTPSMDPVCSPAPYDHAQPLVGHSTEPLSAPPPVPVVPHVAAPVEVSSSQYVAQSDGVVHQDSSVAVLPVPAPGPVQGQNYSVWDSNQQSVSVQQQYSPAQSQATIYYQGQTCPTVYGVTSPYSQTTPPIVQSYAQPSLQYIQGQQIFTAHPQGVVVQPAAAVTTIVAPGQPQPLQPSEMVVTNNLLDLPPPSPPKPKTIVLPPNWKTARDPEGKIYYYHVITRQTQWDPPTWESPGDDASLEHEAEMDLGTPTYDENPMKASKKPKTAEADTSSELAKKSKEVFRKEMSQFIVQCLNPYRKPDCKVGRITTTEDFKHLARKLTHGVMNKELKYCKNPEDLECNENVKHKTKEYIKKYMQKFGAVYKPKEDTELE
Sequence of Protein arginine N-methyltransferase 7 (Homo sapiens) (Q9NVM4 whole entry): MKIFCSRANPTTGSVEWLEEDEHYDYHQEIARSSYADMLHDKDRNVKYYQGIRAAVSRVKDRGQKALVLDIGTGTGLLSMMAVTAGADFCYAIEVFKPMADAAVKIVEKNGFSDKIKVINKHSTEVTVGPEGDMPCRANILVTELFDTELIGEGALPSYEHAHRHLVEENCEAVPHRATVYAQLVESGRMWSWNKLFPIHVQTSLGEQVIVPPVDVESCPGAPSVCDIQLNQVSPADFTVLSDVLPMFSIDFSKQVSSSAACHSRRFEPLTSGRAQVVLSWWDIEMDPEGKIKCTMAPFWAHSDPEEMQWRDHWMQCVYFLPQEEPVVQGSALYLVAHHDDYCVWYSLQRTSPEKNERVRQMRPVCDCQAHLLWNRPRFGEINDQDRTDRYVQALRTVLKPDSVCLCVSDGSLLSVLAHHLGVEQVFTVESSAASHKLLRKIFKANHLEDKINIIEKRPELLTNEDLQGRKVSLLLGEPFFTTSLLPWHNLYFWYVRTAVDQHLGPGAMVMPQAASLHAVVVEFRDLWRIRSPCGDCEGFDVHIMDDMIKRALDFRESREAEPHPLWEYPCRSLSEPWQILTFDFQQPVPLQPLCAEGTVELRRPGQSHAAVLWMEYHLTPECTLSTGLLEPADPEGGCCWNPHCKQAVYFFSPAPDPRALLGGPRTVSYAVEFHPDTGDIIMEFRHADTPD
Sequence of Histone-lysine N-methyltransferase SUV39H2 (Homo sapiens) (Q9H5I1 whole entry): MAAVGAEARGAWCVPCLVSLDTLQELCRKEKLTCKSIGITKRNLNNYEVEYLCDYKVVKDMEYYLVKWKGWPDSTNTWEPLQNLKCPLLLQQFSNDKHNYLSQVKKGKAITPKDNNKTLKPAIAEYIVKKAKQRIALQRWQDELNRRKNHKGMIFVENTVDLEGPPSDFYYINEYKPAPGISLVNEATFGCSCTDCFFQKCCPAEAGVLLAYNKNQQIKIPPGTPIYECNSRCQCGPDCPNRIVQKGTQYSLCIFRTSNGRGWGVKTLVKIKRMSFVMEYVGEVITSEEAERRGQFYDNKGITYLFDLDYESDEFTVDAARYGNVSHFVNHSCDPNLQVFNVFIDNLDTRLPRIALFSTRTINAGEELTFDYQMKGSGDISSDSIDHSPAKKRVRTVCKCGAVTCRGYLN

solubility [1]: 20 µg/mL (≈ 38.1 µM)
CLH [2]: 41.7 mL/min/kg
inhibition [4]: inactive
inhibition [5]: inactive
inhibition [6]: inactive
inhibition [7]: inactive
inhibition [8]: inactive
inhibition [9]: inactive
inhibition [10]: inactive
inhibition [11]: inactive
inhibition [12]: inactive
inhibition [13]: inactive
inhibition [14]: inactive
inhibition [15]: inactive
inhibition [16]: inactive
inhibition [17]: inactive
inhibition [18]: inactive
clearance [31]: 26.7 mL/min/kg
Structure (SMILES): CCN(C(=O)CO)[C@H]1CN(/C(=N\C#N)Nc2cccc(OC(F)F)c2)N=C1c1ccc(Cl)c(Cl)c1
inhibition [3]: Active
Activity [19]: Non-toxic
Activity [20]: Non-toxic
Activity [21]: inactive
Activity [22]: Active
Activity [23]: inactive
Activity [24]: Active
Activity [25]: inactive
Activity [26]: inactive
Activity [27]: Active
T/C [28]: 0.46
T/C [29]: 0.71
T/C [30]: 0.73
Time [32]: 9 h
